# Ecoli WT expand – growth inhibitors of E. coli BW25113 wild type; growth inhibition, % at 100 µM; OD600 absorbance; AID 710; 98,000 compounds, 0.15% hits;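 active = growth inhibition above about 50% at one test dose, limit read from the data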;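 note: growth measured after 20 h incubation at 37 °C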
# CYP2C9 inh – blocks human cytochrome P450 2C9. P11712. CYP2C9 Supersomes, luciferin-H conversion, luminescence. inhibition, % at 5 µM. 96,000 compounds, 20% hits. AID 777;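 active = blocking of liver enzyme CYP2C9 beyond about 50% at 5 µM, limit read from the data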
# Target sequence (P11712 whole entry, looked up): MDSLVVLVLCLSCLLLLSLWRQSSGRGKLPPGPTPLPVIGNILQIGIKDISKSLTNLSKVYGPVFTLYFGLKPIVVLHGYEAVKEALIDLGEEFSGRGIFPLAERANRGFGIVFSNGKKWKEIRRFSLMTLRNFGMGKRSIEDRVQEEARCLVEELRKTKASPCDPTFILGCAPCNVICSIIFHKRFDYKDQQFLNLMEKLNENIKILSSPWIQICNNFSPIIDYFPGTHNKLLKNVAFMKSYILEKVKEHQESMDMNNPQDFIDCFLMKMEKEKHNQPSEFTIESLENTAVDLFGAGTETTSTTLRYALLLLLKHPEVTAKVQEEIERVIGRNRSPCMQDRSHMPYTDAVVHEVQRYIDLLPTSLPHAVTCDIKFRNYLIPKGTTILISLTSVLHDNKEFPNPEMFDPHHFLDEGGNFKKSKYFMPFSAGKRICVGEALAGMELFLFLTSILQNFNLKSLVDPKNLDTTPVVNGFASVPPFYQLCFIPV
# CYP2C19 act – activators of human cytochrome P450 2C19 | AID 1025 | recombinant CYP2C19, luciferin-H EGE luminescence; stronger effect = higher value; 0 = fully inhibited enzyme, 1 = untreated enzyme | 96,000 tested, under 10 active | activation factor at 5 µM;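 active = activation factor of at least 2 at 5 µM in the primary screen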;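 note: 0 = wells with 2.5 mM tranylcypromine and 1 = vehicle-only wells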
# tolC growth inh – growth inhibitors of E. coli BW25113 tolC mutant; OD615; 65,000 compounds, 2.2% hits; growth inhibition, % at 10 µM (by protocol);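 active = growth inhibition at or above a cutoff equal to the mean over every tested compound plus 3 SD, cut at about 60% in these data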;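 note: growth measured after 20 h incubation at 37 °C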
#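 Test system: E. coli BW25113 ΔtolC::kan bacteria; incubation: 37 °C, 20 h exposure; medium: LB broth supplemented with 50 µg/mL kanamycin; read-out basis: percent growth inhibition; signal: A615 absorbance measurement; compound: 10 µM final, single dose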
# CYP2C9 act – activators of human CYP2C9 | P11712 | recombinant CYP2C9, luciferin-H conversion, luminescence; stronger effect = higher value; factor 1 = untreated enzyme, 0 = blocked | activation factor at 5 µM | 96,000 compounds, 1.4% hits;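 active = activation factor of 2 or more for CYP2C9 at a 5 µM dose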;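 note: 0 = sulfaphenazole-blocked wells and 1 = vehicle-only wells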
# CYP2C19 inhib – inhibitors of human CYP2C19; P33261; CYP2C19 Supersomes, luciferin-H EGE luminescence, 30 min; inhibition, % at 5 µM; 96,000 compounds, 21% hits; AID 778;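 active = CYP2C19 inhibition above a set limit at 5 µM in the primary screen, cut at about 50% in these data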;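 note: plate controls were negative control wells for no effect and 2.5 mM tranylcypromine positive control for full effect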
# Starred values were filed as active, the others as inactive; / = not tested or not shown. This is a sample that favours compounds with a hit; in the whole collection about 29% have one here.
SMILES,Ecoli WT expand,CYP2C9 inh,CYP2C19 act,tolC growth inh,CYP2C9 act,CYP2C19 inhib
COc1ccccc1CNC(=O)CNCC1CCCO1 (stereo not given),11.0,-30.2,0.6,-13.9,1.3,42.3
CSc1nc2ccc(NS(=O)(=O)c3ccc(Cl)s3)cc2s1,27.0,100.0*,0,99.3*,0,100.0*
O=C(c1ccccn1)c1conc1C(=O)c1ccc(Br)cc1,31.0,56.7*,0.1,/,0.4,85.8*
Cc1cc(-c2ccccc2)nc(Oc2cccc(C(F)(F)F)c2)c1S(C)(=O)=O,-10.0,12.5,1,/,0.9,-4.3
COc1nc2c(C)cccc2cc1-c1noc(-c2ccco2)n1,-2.0,15.3,0.8,-1.3,0.8,23.4
O=c1oc2ccccc2cc1-c1nc(-c2cccs2)cs1,-14.0,29.5,1.1,/,0.7,-5.0
O=C(NC1CCCC1)C(c1ccncc1)N(Cc1cccs1)C(=O)c1csnn1 (stereo not given),0.0,53.7*,0.6,-7.7,0.5,37.4
C#CCn1c(S(=O)(=O)Cc2ccc(C)cc2)nc(-c2ccccc2)c1-c1ccccc1,-19.0,67.0*,0.4,/,0.3,61.4*
O=C(NC(=S)NCCN1CCOCC1)c1cccc(Cl)c1,4.0,21.4,0.6,/,0.8,41.0
O=C(Cc1ccccc1)NCCCc1ccccc1,1.0,36.3,0.3,/,0.6,67.7*
Cc1ccc(N2C(=O)C3CC(c4ccccc4)=C4C5C=CC(C6C(=O)N(c7ccc(C)cc7C)C(=O)C56)C4C3C2=O)c(C)c1 (stereo not given),-8.0,84.8*,0.9,/,0.2,13.3
Cc1ccc(NC(=O)CSc2nnc(-c3ccc(S(=O)(=O)N4CCCC4)cc3)o2)cc1C,0.0,53.5*,0.8,0.3,0.5,24.8
COc1ccc(CCNC(=O)COc2nsnc2N2CCOCC2)cc1OC,2.0,14.7,0.9,-24.8,0.9,9.4
CCC(=O)n1nc(-c2cccnc2)nc1NCc1ccc(OC)cc1,11.0,61.4*,0.3,24.0,0.4,72.9*
CC(=O)c1c(C)n(CC(=O)NCc2ccc3c(c2)OCO3)c2ccccc12,7.0,59.4*,0.3,-7.5,0.4,74.9*
O=C(Cn1cnc2ccc(Cl)cc2c1=O)c1cccs1,3.0,31.9,0.5,/,0.7,53.9*
CC1CCCCN1CCNC(=O)CN1C(=O)COc2ccccc21 (stereo not given),1.0,-7.6,1.1,-12.3,1.1,-7.5
O=C(CCOc1ccccc1)N1CCN(S(=O)(=O)c2cccs2)CC1,-1.0,15.2,0.9,/,0.8,8.8
Cc1cc(C2C(C#N)=C(N)OC3=C2C(=O)CCC3)c(C)s1 (stereo not given),3.0,21.7,0.5,/,0.8,51.1*
CC(=O)Nc1cccc(NC(=O)C2CCCN2C(=O)Nc2ccccc2C)c1 (stereo not given),-3.0,9.4,0.9,-28.8,0.9,5.6
NC(=O)C1CCCNC1 (stereo not given),/,/,/,-7.7,/,/
CCCCC(=O)Nc1sc2c(c1C(=O)OCC)CCC(C=O)=C2Cl,7.0,10.4,1,/,0.9,2.4
COc1ccc(C(=O)CSc2nnnn2Cc2ccccc2)cc1,-3.0,37.1,0.4,41.6,0.6,59.9*
Clc1ccccc1Cn1nnc(-c2cccs2)n1,2.0,44.9,0.6,43.6,0.6,35.5
C/C(=N/NS(=O)(=O)c1ccc(C)cc1)c1cccc(NC(=O)c2cccc(Cl)c2)c1,-6.0,3.1,1,/,1,-2.8
SMILES,Ecoli WT expand,CYP2C9 inh,CYP2C19 act,tolC growth inh,CYP2C9 act,CYP2C19 inhib
CCn1c(SCCC(=O)Nc2ccccc2)nnc1-c1ccc(OC)cc1,3.0,61.5*,0.1,16.1,0.4,92.8*
C=CCn1c(COc2ccc(Cl)cc2)nnc1SCC(=O)N1CC(=O)Nc2ccccc21,5.0,-156.3,0.7,13.6,2.6*,30.8
CS(=O)(=O)N(CC(=O)Nc1ccccc1Sc1ccccc1)c1cccc(Br)c1,-32.0,66.1*,0.9,/,0.3,13.8
CCOC(=O)c1sc(N)c(C#N)c1COC(=O)CNC(=O)c1ccccc1,-11.0,72.9*,0.6,7.4,0.3,42.2
Cn1nnnc1SCc1nc2ccccc2[nH]1,11.0,9.6,0.6,-5.3,0.9,36.9
Cc1cccc(OCCCSc2nc3ccccc3[nH]2)c1,8.0,1.6,0.2,/,1,76.7*
Cc1ccc2c(c1)c(C)cc(=O)n2CCC(=O)O,2.0,-15.8,0.9,-4.0,1.2,5.8
COc1ccc(OC)c(Nc2nc(N)nc(CSc3nnc(-c4ccncc4)o3)n2)c1,-5.0,46.3,1,/,0.5,1.0
Cc1ccc(C)c(S(=O)(=O)N2CCC(c3nc4c(nnn4Cc4ccc(F)cc4)c(=O)[nH]3)CC2)c1,-1.0,94.2*,0.5,27.0,0.1,48.7
O=C(C1CCCN(Cc2ccccc2C(F)(F)F)C1)N1CCCCC1 (stereo not given),3.0,33.5,0.8,/,0.7,24.7
Cc1cc(NC(=O)CSc2nc(-c3ccco3)cc(C(F)(F)F)n2)no1,/,/,/,-12.2,/,/
C=CCNc1oc(Cc2cccc3ccccc23)nc1C#N,-3.0,64.7*,0,39.2,0.4,99.6*
Cc1ccc(C(=O)c2nocc2C(=O)c2cccs2)cc1,10.0,69.3*,0.4,30.9,0.3,61.6*
Cc1ccc(S(=O)(=O)Cc2cccc(C(=O)N3CCOCC3)c2)cc1,7.0,-21.0,1,-8.4,1.2,-0.9
Cc1ccc(C(=O)c2nc3c(n2O)CCCC3)cc1,2.0,0.8,1,/,1,-4.6
CC1(C)CC(=O)C(C=NCC2CCCO2)=C(O)C1 (stereo not given),3.0,4.5,0.9,-16.7,1,6.2
O=C(CCCn1c(=S)[nH]c2ccc(Br)cc2c1=O)NCC1CCCO1 (stereo not given),-6.0,-37.9,0.9,/,1.4,13.9
Cc1ccccc1C(NC(N)=O)c1ccccc1 (stereo not given),-5.0,28.8,0.1,5.6,0.7,94.9*
Cc1cccc(NC(=O)CN(C)S(=O)(=O)c2ccccc2)n1,8.0,23.1,0.8,2.5,0.8,18.9
O=S(=O)(NC1CCCCC1)c1ccc(-c2csnn2)s1,0.0,60.6*,0,/,0.4,99.9*
O=C(CSc1ccccn1)N1CCN(c2cccc(Cl)c2)CC1,-11.0,35.9,0.3,/,0.6,72.4*
O=C(CCCc1c[nH]c2ccccc12)N1CCCCCC1,6.0,-17.4,0,/,1.2,97.7*
CNC(=O)c1cc(S(=O)(=O)N(C)C)ccc1Cl,-1.0,-15.9,1.1,-22.8,1.2,-14.1
COC(=O)c1cc(-c2ccc(Br)cc2)n[nH]1,1.0,16.6,0.3,-14.6,0.8,69.4*
COc1ccc(CCNC(=O)c2cnn3c(C(F)F)cc(C)nc23)cc1OC,-4.0,46.9,0.5,/,0.5,52.1*
O=C(Nc1ccc2nc(-c3ccco3)[nH]c2c1)c1ccco1,0.0,-29.5,1,-1.4,1.3,4.7
